Bioassay records (PubChem)
Only some compounds are listed: those with a hit (about 2.1% of all), similar ones and a draw of the others.
dFosB act – activators of mouse delta FosB homodimer. purified delta FosB, TAMRA-CDK5 oligo fluorescence polarization; percent of positive-control signal above neutral wells. activation, % at 25 µM. 340,000 compounds, 0.99% hits;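 active = mean activation above about 17%, with every replicate also reaching it, limit read from the data, passing the limit was not always enough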
Target sequence (P13346 whole entry, looked up): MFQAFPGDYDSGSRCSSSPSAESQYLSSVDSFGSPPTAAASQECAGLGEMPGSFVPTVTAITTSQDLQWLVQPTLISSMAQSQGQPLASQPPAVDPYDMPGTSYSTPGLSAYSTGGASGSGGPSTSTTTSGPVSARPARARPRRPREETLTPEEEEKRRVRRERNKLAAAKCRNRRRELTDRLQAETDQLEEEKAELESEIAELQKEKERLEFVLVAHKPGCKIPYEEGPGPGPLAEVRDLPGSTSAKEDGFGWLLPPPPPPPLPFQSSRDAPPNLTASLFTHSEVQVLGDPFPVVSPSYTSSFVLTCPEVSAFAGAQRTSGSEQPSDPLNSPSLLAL
SR-BI DiI-HDL act – enhances SR-BI lipid uptake from DiI-HDL | CHO ldlA[mSR-BI] cells, DiI-HDL uptake fluorescence, 3 h; 100 = double the neutral-control signal | activation, % at 12.5 µM | 320,000 compounds, 0.096% hits;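 active = mean replicate activation of at least 60% and every replicate at or above 60%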;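 note: 0% = median plate neutral-control signal and 100% = twice that signal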
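System: CHO ldlA[mSR-BI] cells / Medium: HEPES-buffered (25 mM, pH 7.4) F12 plus 0.5% BSA / Probe or stimulus: labelled HDL, 10 µg/mL / Doses: single compound concentration, delivered by pin transfer / Schedule: 3 h, 37 °C / Measured by: DiI fluorescence, bottom read / Measure: cell-associated DiI fluorescence as measure of HDL uptake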
PKA-R1A act – PKA-R1A complex activation; AID 504707; PKA-R1A dissociation, Cy5-IP20 fluorescence polarization; scaled: DMSO 0%, 113 µM cGMP 100%; activation, % at 11.4 µM; 340,000 compounds, 0.083% hits;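 active = percent activation above the mean of all tested compounds plus 3 SD, cut at about 19% in these data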;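 note: higher means more PKAc released from R1A so a rise in polarization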
PKA-R2B act – activates the human PKA-R2B holoenzyme complex; P22694+P31323; activation, % at 11.4 µM; 340,000 compounds, 0.079% hits; AID 504700; PKA-R2B holoenzyme dissociation, Cy5-IP20 fluorescence polarization; R2B truncated from residue 108, S112A mutant; 0% DMSO only, 100% 113 µM cGMP;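 active = activation above a cutoff set at the mean over all compounds plus 3 SD, cut at about 18% in these data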;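 note: higher means more holoenzyme dissociation and a rise in polarization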
SR-BI DiI inh – mouse SR-BI HDL lipid transfer inhibition. Q61009. ldlA[mSR-BI] CHO cells, DiI-HDL uptake fluorescence, 3 h. inhibition, % at 12.5 µM. 320,000 compounds, 0.96% hits;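 active = mean replicate inhibition of at least 70% and a set share of replicates each scoring 70 or more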;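 note: 0% = median of neutral control wells and 100% = median of positive control wells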
CDK5 inh – inhibitors of human CDK5/p35 kinase; inhibition, % at 10 µM; Recombinant CDK5/p35, ADP-Glo luminescence, 60 min; Q00535+Q15078; AID 488839; 330,000 compounds, 0.01% hits;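 active = highest replicate inhibition of at least 50% and at least 75% of replicates reaching 50%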;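 note: plate controls were DMSO neutral control for no effect and GW8510 at 10 µM for full effect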
* = called active by the depositor; . = no result shown.

SMILES	dFosB act	SR-BI DiI-HDL act	PKA-R1A act	PKA-R2B act	SR-BI DiI inh	CDK5 inh
Cc1noc(/C=C/c2ccco2)c1S(=O)(=O)N1CCC(C(=O)NC(C)c2ccccc2)CC1 (stereo not drawn)	-4	-81	-6	7	81*	-1
Nc1ccc(C(=O)n2c3ccccc3c3ccccc32)cc1	6	-91	-16	-9	91*	0
COc1cccc(C(=O)c2sc(NC(C)C)nc2N)c1	-4	6	-1	4	-6	55*
COc1cc([N+](=O)[O-])ccc1NC(=O)Nc1ccc2c(c1)OCCO2	-7	-97	-12	-7	97*	5
COc1ccc(COc2cc(-c3cccc(OC)c3)nc3ccc(NC(=O)c4ccc(N(C)C)cc4)cc23)cc1	-4	-90	-1	-4	90*	-2
CC1(C)CC(=O)C2=C(C1)NC(Nc1nc3ccccc3o1)=NC2c1ccccn1 (stereo not drawn)	1	.	-2	-3	.	1
C#CCOCCOCCOCCNc1nc(N2CCN(C(=O)CCCCCCCCCCNC(=O)Cn3cc(CCCCCN)nn3)CC2)nc(N2CCN(C(=O)CCCCCCCCCCNC(=O)[C@H]([C@@H](C)CC)n3cc(CCCCN=C(N)N)nn3)CC2)n1	-213	-84	2	21*	84*	4
CN(C)c1ccc(C=c2c3cc([N+](=O)[O-])ccc3n3c2cc(-c2ccccc2)[n+]3C)cc1	14	-84	0	1	84*	8
CC1(C)C2CCC13CS(=O)(=O)N[C@@H]3C2 (stereo partly drawn)	8	118*	-4	2	-118	3
CCN(CC)C(=O)Cn1c(=O)n(CCCCCC(=O)Nc2ccccc2)c(=O)c2sccc21	-4	0	-1	1	0	0
CC(NS(=O)(=O)c1ccc2c(c1)c(=O)n(C)c(=O)n2C)C(=O)NC1CCCCC1 (stereo not drawn)	-3	15	-8	-5	-15	1
CCc1ccc(N=c2c([N+](=O)[O-])nn(-c3ccccc3)n2O)cc1	-7	-15	-12	-6	15	-1
CCOc1ccc(/C=N/NC(=O)c2ccc(CSc3nc4ccccc4[nH]3)cc2)cc1	-12	-59	2	0	59	0
COc1cc(OC)cc(C(=O)Nc2nc(CC(=O)NCc3ccccc3OC)cs2)c1	5	-70	3	-18	70*	2
C/C(=N\NC(=O)c1cc(-c2cccnc2)nc2ccccc12)c1ccccc1O	-16	-107	-3	-2	107*	0
CN(c1ccccc1)S(=O)(=O)c1cccc(C(=O)Nc2ccc(N3CCOCC3)cc2)c1	-7	-86	-4	-8	86*	-5
Cc1ccc(-n2ncc3c(=O)n(CC(=O)Nc4cccc(Cl)c4)cnc32)cc1C	42*	18	-16	-14	-18	1
O=C(CN1C(=O)NC2(CCCCCC2)C1=O)NCc1ccc(Cl)cc1	-10	14	10	-3	-14	0
CN(C)S(=O)(=O)c1cccc(NC(=O)c2ccc(S(=O)(=O)N3CCCCC3)cc2)c1	-5	-22	5	-6	22	1
COc1ccc(Nc2nnc(-c3ccccc3)c3ccccc23)cc1C(=O)N1CCCCC1	-10	-48	-9	-11	48	1
CC(=O)c1cccc(Nc2nc(-c3cccnc3)cs2)c1	-5	-23	-5	-7	23	0
C/C(=N\NC(=O)c1csc(C)c1C)c1ccc(Cl)s1	0	-17	11	1	17	-1
C=CCN(c1ccccc1C(=O)NCC(=O)O)S(=O)(=O)c1ccccc1C	-1	-8	4	5	8	-1
CC(NC(=O)C(=O)N1CCCCC1)C(c1cccs1)N1CCN(C)CC1 (stereo not drawn)	-3	-2	-5	3	2	2
c1cc2ccc3ccc(CN4CCOCC4)c4ccc(c1)c2c34	31*	3	-3	-6	-3	-1
CCOc1ccc(NC(=O)CNC(=O)c2nn(-c3ccc(OC)cc3)c(=O)c3ccccc23)cc1	-1	.	-6	-3	.	0
COc1ccccc1/C=N\N=C(\N)c1ccccn1	2	-5	6	0	5	1
COc1ccccc1S(=O)(=O)N(C)C[C@@H]1OCc2cn(nn2)CCCC(=O)N([C@H](C)CO)C[C@H]1C	.	.	-5	7	.	.
O=C(N[C@@H]1C/C=C\C[C@H](CC(=O)N(CCO)Cc2ccccc2)C(=O)N[C@@H](Cc2ccccc2)COC1=O)OCC1c2ccccc2-c2ccccc21	-9	-46	5	-6	46	-2
Cc1cccc(CCN(CC(=O)NCc2ccc(F)cc2)C(=O)c2csnn2)c1	-6	-48	-11	2	48	-1
